Measurements reported in article PMC6416488 (Protein and Peptide Letters, 2019).

Tests used:
[1] = without and in the presence of β-lg; ref 10d; cited from earlier work
[2] = ref 3b; cited from earlier work
SKNMC cells = experiment: MTT assay, in vitro anti-cancer activity; assay type: cell-based, human; details: 44 µM, 24 h
Procedure, shortened: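 SKNMC cells were grown in DMEM with 10% FBS and 1% penicillin–streptomycin at 37 °C, 5% CO2, 95% humidity. They were seeded at 20,000/well and pre-incubated 24 h. Medium was replaced with protein-free DMEM, and test compound in DMSO (0–50 μM), alone or protein-complexed, was added for 24 h. MTT (0.5 mg/mL) was added for 4 h, formazan was dissolved in DMSO, and A570 was read. Viability is relative to untreated cells; three separate experiments.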

[3] = phase I trial, oral administration of 3.6 g/day; cited from earlier work
[4] = biological target: T1, modified (acetylated) β-lg (Bos taurus, UniProt P02754); experiment: Intrinsic fluorescence quenching, binding constant and thermodynamics; parameters: species or system Bovine; details: modified B-LG
T1 sequence (P02754 17-178): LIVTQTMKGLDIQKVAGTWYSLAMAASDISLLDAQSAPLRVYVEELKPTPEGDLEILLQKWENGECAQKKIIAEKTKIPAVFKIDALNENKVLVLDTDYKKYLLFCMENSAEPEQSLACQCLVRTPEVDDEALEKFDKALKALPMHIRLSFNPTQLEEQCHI
Procedure, shortened: (§1)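 Proteins were acetylated at 10% w/v in water, 30 °C, pH 7.5–8.5, with acetic anhydride 0.5 g/g protein added over 30–90 min. They were dialysed 24 h against 20 mM phosphate pH 7.0, and lysine modification was checked by TNBS. β-lg was purified from cow milk (>97% by SDS-PAGE). Protein (1 μM) was mixed 1 min with test compound (0–2 μM). Intrinsic fluorescence was read at ex 290, em 310–700 nm. Kb and n came from a double-log Stern–Volmer plot, ΔH°/ΔS° from van't Hoff, and ΔG° from Gibbs.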

native (unmodified) BSA = native (unmodified) BSA (Bos taurus, UniProt P02769); experiment: Intrinsic fluorescence quenching, binding constant and thermodynamics; parameters: species or system Bovine; details: unmodified albumin
native (unmodified) BSA, sequence (P02769 25-607): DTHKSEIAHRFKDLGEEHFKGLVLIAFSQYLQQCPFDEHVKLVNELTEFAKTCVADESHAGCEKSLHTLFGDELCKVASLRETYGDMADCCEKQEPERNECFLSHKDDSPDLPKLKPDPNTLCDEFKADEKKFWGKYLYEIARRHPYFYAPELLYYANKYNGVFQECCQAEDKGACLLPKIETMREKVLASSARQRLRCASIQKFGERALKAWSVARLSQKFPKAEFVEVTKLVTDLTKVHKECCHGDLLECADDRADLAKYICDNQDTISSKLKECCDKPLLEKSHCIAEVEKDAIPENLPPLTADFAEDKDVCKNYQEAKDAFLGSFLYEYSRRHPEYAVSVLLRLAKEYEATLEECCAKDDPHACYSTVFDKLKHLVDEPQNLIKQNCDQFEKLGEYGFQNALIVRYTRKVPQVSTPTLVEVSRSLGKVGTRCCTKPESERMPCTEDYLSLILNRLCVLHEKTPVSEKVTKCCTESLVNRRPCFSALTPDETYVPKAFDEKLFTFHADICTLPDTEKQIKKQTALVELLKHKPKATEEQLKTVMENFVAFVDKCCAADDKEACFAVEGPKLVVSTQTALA

PC12 cells = experiment: Intracellular ROS; assay type: cell-based, rat; details: 1 μM curcumin pretreatment 6 h, H2O2 125 μM 16 h, DCFH-DA
Procedure, shortened: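 PC12 cells were seeded at 20,000/well and pre-incubated 24 h, then switched to protein-free DMEM. They were pretreated 6 h with 1 μM test compound or its protein complex, then exposed to freshly prepared H2O2 (125 μM) for 16 h. DCFH-DA (10 μM) was added for 45 min at 37 °C. Cells were washed twice in PBS, and DCF fluorescence (ex 480/488, em 540/525 nm) was read by microplate reader. Controls were DMSO-treated cells. Results are mean ± S.E.M. of three experiments.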

[5] = physiological pH; cited from earlier work
native (unmodified) β-lg = biological target: T2, native (unmodified) β-lg (Bos taurus, UniProt P02754); experiment: Intrinsic fluorescence quenching, binding constant and thermodynamics; parameters: species or system Bovine; details: unmodified B-LG
T2 sequence (P02754 17-178): T1 sequence (P02754 17-178)
Procedure, shortened: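 Unmodified protein was used; β-lg was purified from fresh cow milk (>97% by SDS-PAGE). Protein (1 μM) in 20 mM sodium phosphate pH 7.0 was co-incubated 1 min with test compound (0–2 μM). Quenching was read at excitation 290 nm, emission 310–700 nm, slits 5/10 nm. Kb and n came from a modified Stern–Volmer double-log plot, ΔH° and ΔS° from the van't Hoff ln Kb vs 1/T slope and intercept, and ΔG° from the Gibbs equation. Data points are means of three determinations.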

[6] = Solvent- and light-mediated curcumin degradation; assay type: physicochemical; details: absolute ethanol, 10 μM curcumin, absorbance 420 nm
Procedure, shortened: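 Test compound: 5 mM methanol stock diluted to 10 μM in absolute ethanol. Samples were held at room temperature either in darkness or under a 100 W lamp. Absorbance maximum at 420 nm was recorded at intervals within 30 min. Degradation rate was taken from the initial slope of a best-fit line.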

[7] = biological target: modified (acetylated) BSA (Bos taurus, UniProt P02769); experiment: Intrinsic fluorescence quenching, binding constant and thermodynamics; parameters: species or system Bovine; details: modified albumin
modified (acetylated) BSA, sequence (P02769 25-607): as above
Procedure, shortened: as §1

[8] = extremely safe even at very high doses; cited from earlier work
[9] = Effect of temperature on hydrolytic stability of curcumin; assay type: physicochemical; details: 80°C, 10 μM curcumin, 20 mM sodium phosphate buffer pH 7.0, 60 min, darkness
Procedure, shortened: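 Test compound: 1 mM methanol stock diluted to 10 μM in 20 mM sodium phosphate buffer pH 7.0. Kept in darkness at 4, 25, 37 or 80 °C for up to 60 min and sampled at set intervals. Fluorescence spectra were taken at excitation 420 nm, emission 440–700 nm, with slits 10/20. Maximum emission was followed over time, and the decomposition rate was taken from the initial slope of a linear fit.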

1,7-bis(4-hydroxy-3-methoxyphenyl)-1,6- heptadiene-3,5-dione [curcumin]
curcumin half-life [1]: 30.8 min | solubility in water [2]: about 11 ng/mL | cell viability (SKNMC cells): 88% | concentration of curcumin in plasma [3]: 11.1 nM | concentration of curcumin in target tissues [3]: 1300 nM | ΔG° ([4]; 310 K (per Table S1)): -9.6836 ± 0.387 kcal/mol | N (number of curcumin binding sites) ([4]; Table 1): 1.347±0.042 | ΔH° ([4]; van't Hoff, 277-310 K): 2.227 ± 0.0225 kcal/mol | ΔS° ([4]; van't Hoff, 277-310 K): 0.161±0.006 J mol^-1·K^-1 | ΔG° (native (unmodified) BSA; 310 K (per Table S1)): -9.1702 ± 0.2751 kcal/mol | N (number of curcumin binding sites) (native (unmodified) BSA; Table 1): 1.249±0.02 | ΔH° (native (unmodified) BSA; van't Hoff, 277-310 K): 6.4971 ± 0.195 kcal/mol | ΔS° (native (unmodified) BSA; van't Hoff, 277-310 K): 0.212±0.002 J mol^-1·K^-1 | effect on H2O2-induced intracellular ROS levels (PC12 cells): significantly reduced | time to molecular fragmentation and degradation by hydrolysis [5]: ≤ 30 min | ΔG° (native (unmodified) β-lg; 310 K (per Table S1)): -7.0335 ± 0.4218 kcal/mol | N (number of curcumin binding sites) (native (unmodified) β-lg; Table 1): 1.145±0.034 | ΔH° (native (unmodified) β-lg; van't Hoff, 277-310 K): -6.4892 ± 0.195 kcal/mol | ΔS° (native (unmodified) β-lg; van't Hoff, 277-310 K): 0.007±0.001 J mol^-1·K^-1 | degradation in non-aqueous solvent [6]: did not degrade | ΔG° ([7]; 310 K (per Table S1)): -4.6953 ± 0.141 kcal/mol | N (number of curcumin binding sites) ([7]; Table 1): 0.975±0.015 | ΔH° ([7]; van't Hoff, 277-310 K): -8.1783 ± 0.163 kcal/mol | ΔS° ([7]; van't Hoff, 277-310 K): -0.047±0.001 J mol^-1·K^-1 | safe dose [8]: 8 to 12 g/day | initial curcumin population remained intact [9]: more than 40%
